Results as given in ChEMBL document CHEMBL2163325, “Discovery of phosphoinositide 3-kinases (PI3K) p110β isoform inhibitor 4-[2-hydroxyethyl(1-naphthylmethyl)amino]-6-[(2S)-2-methylmorpholin-4-yl]-1H-pyrimidin-2-one, an effective antithrombotic agent without associated bleeding and insulin resistance” (Bioorg Med Chem Lett, 2012).
pEC50, pIC50: −log10 of the molar value.

Legend:
Liver microsomes = test: Drug metabolism in human liver microsomes assessed as reactive metabolite formation after 30 mins in presence of glutathione relative to clozapine; format: ADME, Microsome; details: 0.5 h
How it was run: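 Incubation with human liver microsomes (1 mg/mL) plus glutathione for 30 min. Summed glutathione-adduct peak areas divided by the major adduct peak area of clozapine control (average, N = 3). Ratio >1 ranked high, 0.25–1 medium, <0.25 low.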

[1] = target: Phosphatidylinositol 4,5-bisphosphate 3-kinase catalytic subunit gamma isoform (Homo sapiens, UniProt P48736); test: Inhibition of human recombinant His6-tagged PI3K […] expressed in baculovirus infected cells using DiC8-PI(4,5)P2 as substrate after 20 mins by AlphaScreen assay
[2] = target: T1, Phosphatidylinositol 4,5-bisphosphate 3-kinase catalytic subunit delta isoform (Homo sapiens, UniProt O00329); test: Inhibition of human recombinant His6-tagged PI3K p110delta expressed in baculovirus infected cells using DiC8-PI(4,5)P2 as substrate after 20 mins by AlphaScreen assay
T1 sequence (O00329 whole entry): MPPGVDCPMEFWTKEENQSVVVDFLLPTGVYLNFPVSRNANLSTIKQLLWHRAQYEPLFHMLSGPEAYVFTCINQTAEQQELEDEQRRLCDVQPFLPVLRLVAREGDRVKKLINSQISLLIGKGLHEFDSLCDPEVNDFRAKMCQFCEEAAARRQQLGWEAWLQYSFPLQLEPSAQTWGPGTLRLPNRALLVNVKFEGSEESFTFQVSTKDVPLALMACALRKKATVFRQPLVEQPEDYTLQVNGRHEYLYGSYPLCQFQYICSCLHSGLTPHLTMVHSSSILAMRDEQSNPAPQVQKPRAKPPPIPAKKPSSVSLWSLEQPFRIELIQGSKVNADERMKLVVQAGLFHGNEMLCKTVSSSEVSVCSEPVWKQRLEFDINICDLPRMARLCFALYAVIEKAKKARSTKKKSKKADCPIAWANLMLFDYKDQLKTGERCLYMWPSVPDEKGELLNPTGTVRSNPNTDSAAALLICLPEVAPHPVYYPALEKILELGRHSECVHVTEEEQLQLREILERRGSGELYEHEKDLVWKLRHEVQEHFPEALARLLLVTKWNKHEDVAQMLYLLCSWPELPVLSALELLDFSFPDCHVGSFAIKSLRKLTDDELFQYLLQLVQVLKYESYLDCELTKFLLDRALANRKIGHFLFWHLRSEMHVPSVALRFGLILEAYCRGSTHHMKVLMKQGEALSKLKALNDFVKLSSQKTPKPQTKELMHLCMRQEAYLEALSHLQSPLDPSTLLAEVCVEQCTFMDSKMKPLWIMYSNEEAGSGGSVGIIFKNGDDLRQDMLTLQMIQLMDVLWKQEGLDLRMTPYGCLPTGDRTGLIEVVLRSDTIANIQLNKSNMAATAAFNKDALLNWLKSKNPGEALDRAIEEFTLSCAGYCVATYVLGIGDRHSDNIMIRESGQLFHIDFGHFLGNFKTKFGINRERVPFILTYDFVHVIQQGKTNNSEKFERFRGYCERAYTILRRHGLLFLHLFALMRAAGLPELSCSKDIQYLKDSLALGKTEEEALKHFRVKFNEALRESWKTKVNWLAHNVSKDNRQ

[3] = target: Phosphatidylinositol 4,5-bisphosphate 3-kinase catalytic subunit beta isoform (Homo sapiens, UniProt P42338); test: Inhibition of human PI3K p110beta-mediated AKT phosphorylation at Ser473 in MDA-MB-468 cells after 2 hrs by fluorescence microplate cytometric analysis; format: cell-based
How it was run: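 MDA-MB-468 cells kept in DMEM with 10% heat-inactivated FCS and L-glutamine. Seeded at 1500 cells/well, incubated overnight at 37 °C, 5% CO2. Exposed to compound for 2 h. Ser473 phospho-Akt detected with a specific antibody by laser scanning fluorescence microplate cytometry.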

[4] = Antiplatelet activity in Beagle dog whole blood assessed as inhibition of ADP-induced platelet aggregation by impedance aggregometry; format: functional, tissue-based; details: Canis lupus familiaris
How it was run: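 Citrated whole blood drawn by venipuncture from healthy human donors or beagle dogs, sodium citrate at 11 mM final in blood. ADP-induced aggregation read by Multiplate impedance aggregometry. N > 3.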

[5] = target: Voltage-gated inwardly rectifying potassium channel KCNH2 (Homo sapiens, UniProt Q12809); test: Inhibition of human ERG expressed in CHO cells at 31.6 uM by patch clamp assay; format: cell-based
[6] = target: Voltage-gated potassium channel, IKs; KCNQ1(Kv7.1)/KCNE1(MinK) (Homo sapiens, UniProt P51787+P15382); test: Inhibition of human IKs expressed in CHO cells at 31.6 uM by patch clamp assay; format: cell-based
Canis familiaris = test: Ex-vivo antiplatelet activity in iv dosed Beagle dog whole blood assessed as inhibition of ADP-induced platelet aggregation administered as bolus infusion for 1 min followed by continuous infusion for 29 mins; format: functional, organism-based; details: Canis lupus familiaris
How it was run: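 Anaesthetized, intubated, ventilated beagles (N = 2). Femoral artery intima damaged and flow reduced to give cyclic flow reductions. Control period vehicle iv (30% cyclodextrin). Then 5 ascending 30-min periods, each a bolus over 1 min plus continuous infusion for 29 min. Tongue incision bleeding time from 15 min, capped at 15 min. Blood at 20 min for ex vivo aggregation and plasma level. EC50 fitted sigmoidally; EC_BT:2 from an exponential fit.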

Voltage-gated potassium channel, IKs; KCNQ1(Kv7.1)/KCNE1(MinK), sequence (P51787 whole entry, the tested form may be a part): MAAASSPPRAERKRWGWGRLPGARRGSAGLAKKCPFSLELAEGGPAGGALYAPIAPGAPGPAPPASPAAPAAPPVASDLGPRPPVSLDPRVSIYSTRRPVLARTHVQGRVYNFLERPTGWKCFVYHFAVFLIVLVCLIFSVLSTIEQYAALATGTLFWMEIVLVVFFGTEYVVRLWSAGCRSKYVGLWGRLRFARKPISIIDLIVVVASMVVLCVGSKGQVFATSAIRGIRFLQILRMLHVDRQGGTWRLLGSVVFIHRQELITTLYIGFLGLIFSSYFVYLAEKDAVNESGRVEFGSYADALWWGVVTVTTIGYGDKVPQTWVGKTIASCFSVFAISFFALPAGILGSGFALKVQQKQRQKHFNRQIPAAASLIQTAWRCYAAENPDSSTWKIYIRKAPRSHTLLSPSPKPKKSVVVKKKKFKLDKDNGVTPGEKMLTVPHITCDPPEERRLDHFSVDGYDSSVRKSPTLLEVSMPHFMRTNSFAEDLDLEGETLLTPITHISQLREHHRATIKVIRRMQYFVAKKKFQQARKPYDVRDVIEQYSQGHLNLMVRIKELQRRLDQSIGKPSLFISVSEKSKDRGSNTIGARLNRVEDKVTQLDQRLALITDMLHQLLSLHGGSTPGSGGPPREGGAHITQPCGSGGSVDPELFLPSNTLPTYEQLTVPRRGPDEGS
Voltage-gated inwardly rectifying potassium channel KCNH2, sequence (Q12809 whole entry): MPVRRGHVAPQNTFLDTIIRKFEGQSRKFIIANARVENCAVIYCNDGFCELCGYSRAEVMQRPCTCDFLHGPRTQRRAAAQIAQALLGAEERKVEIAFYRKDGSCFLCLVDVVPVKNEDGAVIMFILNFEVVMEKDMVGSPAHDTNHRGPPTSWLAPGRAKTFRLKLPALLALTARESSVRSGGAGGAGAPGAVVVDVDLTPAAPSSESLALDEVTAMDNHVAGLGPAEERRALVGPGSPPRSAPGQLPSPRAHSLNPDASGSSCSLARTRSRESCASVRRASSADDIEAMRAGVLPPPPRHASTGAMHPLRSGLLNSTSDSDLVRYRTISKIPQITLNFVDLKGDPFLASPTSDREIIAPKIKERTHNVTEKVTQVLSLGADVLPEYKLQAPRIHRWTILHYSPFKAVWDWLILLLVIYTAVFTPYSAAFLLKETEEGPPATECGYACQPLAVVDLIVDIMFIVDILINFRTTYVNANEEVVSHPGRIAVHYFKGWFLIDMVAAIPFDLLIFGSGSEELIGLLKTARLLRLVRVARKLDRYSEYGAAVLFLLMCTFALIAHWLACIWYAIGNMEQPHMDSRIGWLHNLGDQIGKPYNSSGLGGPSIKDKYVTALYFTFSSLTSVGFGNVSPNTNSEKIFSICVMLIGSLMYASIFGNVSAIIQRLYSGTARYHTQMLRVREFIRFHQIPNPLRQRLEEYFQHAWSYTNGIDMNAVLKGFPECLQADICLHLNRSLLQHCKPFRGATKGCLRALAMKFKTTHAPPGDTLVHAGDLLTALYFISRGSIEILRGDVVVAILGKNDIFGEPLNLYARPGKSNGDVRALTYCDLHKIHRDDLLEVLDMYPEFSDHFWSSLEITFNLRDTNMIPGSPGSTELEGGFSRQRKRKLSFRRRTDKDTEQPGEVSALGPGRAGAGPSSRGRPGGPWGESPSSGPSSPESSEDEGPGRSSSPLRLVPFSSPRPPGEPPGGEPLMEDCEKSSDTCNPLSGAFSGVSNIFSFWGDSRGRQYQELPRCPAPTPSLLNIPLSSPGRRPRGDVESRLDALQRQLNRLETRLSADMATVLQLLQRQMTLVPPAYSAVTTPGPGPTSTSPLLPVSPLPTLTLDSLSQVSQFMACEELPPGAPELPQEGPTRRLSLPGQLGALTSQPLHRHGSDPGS
Phosphatidylinositol 4,5-bisphosphate 3-kinase catalytic subunit beta isoform, sequence (P42338 whole entry, canonical isoform): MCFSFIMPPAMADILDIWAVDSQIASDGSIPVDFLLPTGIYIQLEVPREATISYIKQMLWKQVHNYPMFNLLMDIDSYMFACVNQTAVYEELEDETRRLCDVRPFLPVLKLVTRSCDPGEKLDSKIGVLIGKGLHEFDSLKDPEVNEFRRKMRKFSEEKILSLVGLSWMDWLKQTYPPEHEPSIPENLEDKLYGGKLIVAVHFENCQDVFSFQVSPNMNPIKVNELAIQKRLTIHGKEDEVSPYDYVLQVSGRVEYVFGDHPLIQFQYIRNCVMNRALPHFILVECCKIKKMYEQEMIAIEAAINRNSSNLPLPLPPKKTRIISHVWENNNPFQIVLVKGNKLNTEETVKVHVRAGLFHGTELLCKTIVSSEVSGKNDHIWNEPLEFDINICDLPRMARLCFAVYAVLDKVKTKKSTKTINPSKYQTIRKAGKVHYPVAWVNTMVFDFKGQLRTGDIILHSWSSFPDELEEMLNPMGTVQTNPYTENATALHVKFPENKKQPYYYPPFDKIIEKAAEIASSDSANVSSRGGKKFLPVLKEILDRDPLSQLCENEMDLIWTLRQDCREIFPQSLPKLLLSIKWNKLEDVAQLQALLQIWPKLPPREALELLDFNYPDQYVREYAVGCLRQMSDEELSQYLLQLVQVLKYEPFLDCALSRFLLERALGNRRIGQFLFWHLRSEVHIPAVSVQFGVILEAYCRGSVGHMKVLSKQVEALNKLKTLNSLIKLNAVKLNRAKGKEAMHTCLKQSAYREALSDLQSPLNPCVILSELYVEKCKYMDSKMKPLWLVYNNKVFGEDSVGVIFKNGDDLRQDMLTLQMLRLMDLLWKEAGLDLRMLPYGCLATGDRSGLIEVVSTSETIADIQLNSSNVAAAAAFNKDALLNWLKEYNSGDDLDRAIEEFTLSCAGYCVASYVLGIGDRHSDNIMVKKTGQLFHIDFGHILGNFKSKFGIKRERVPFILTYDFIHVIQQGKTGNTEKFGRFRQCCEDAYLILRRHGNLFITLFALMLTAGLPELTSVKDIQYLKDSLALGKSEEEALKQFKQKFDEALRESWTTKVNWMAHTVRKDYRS
Phosphatidylinositol 4,5-bisphosphate 3-kinase catalytic subunit gamma isoform, sequence (P48736 whole entry, canonical isoform): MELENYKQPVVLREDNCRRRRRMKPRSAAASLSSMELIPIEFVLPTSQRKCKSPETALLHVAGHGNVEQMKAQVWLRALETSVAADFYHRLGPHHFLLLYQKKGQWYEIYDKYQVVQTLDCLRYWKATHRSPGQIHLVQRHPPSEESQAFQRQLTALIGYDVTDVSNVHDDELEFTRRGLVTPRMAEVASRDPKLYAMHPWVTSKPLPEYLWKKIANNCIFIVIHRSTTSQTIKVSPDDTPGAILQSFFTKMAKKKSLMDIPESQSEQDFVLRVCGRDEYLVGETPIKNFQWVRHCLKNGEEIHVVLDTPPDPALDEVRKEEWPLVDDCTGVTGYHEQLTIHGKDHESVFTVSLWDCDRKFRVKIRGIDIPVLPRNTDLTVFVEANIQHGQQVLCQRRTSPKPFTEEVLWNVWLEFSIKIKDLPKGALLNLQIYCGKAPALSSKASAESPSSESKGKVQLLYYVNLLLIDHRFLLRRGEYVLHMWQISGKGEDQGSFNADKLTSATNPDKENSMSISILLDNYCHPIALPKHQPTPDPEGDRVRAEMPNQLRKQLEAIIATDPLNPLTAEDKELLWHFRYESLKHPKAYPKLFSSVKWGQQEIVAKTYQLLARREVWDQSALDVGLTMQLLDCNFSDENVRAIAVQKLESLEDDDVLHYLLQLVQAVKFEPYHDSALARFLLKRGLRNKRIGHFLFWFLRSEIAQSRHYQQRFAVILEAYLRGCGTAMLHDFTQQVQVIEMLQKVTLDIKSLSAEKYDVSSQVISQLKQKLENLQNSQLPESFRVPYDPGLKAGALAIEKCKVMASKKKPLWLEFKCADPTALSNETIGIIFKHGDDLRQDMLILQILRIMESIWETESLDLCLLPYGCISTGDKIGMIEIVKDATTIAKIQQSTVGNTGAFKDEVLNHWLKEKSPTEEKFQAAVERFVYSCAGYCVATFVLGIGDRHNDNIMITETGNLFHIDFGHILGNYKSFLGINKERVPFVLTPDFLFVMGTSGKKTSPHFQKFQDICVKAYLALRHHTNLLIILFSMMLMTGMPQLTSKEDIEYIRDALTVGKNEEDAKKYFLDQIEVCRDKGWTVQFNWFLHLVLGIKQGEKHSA

With `C[C@H]1CN(c2cc(N(CCO)Cc3cccc4ccccc34)[nH]c(=O)n2)CCO1` the Drug metabolism (Liver microsomes) was “Not Active”, the pIC50 [1] was 4.01 and the pIC50 [2] was 6.77. The pIC50 [3] was 6.71, the pIC50 [4] was 5.42 and the “inhibition (INH)” value [5] was “Not Active”. The “inhibition (INH)” value [6] was “Not Active”, the pEC50 (Canis familiaris) was 5.96 and the inhibition (Canis familiaris) was “Dose-dependent effect”.
